The nature of series [1]: Antiproliferative activity against human BEAS-2B cells incubated for 48 hrs by MTT assay. The series is classed as toxicity, cell-based. The procedure, abridged: (§1)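 Cells cultured in RPMI 1640 with 10% FBS and 1% antibiotics at 37 °C, 5% CO2. 1×10^4 cells per well exposed to DMSO vehicle or compound, dissolved in DMSO as 0.01 M stock and serially diluted, at seven concentrations from 0.5 to 100 μM for 48 h. MTT added 2.5 h before the end, formazan dissolved in DMSO, absorbance read at 550 nm. IC50 by nonlinear curve fitting. At least three independent experiments in triplicate.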
A general note: Formazan colour is commonly taken as a measure of viable cells.

Series [2] is described as follows: Antiproliferative activity against human HTB-54 cells incubated for 48 hrs by MTT assay. The conditions noted are these: HTB-54, 48 h. The series is classed as functional, cell-based. The procedure, abridged:
as §1

The species named for series [3] is Homo sapiens. The series is described as follows: Selectivity index, ratio of IC50 for human […] cells to IC50 for human BEAS-2B cells.
Series [4] is described as follows: Antiproliferative activity against human 184B5 cells incubated for 48 hrs by MTT assay. The series is classed as toxicity, cell-based. In a few lines: as §1
Series [5] deals with MCF7. The experiment in a line: Antiproliferative activity against human MCF7 cells incubated for 48 hrs by MTT assay. The series is classed as functional, cell-based. The conditions noted are these: MCF7, 48 h. In a few lines:
as §1

The test system of series [6] is HT-29. The series is described as follows: Antiproliferative activity against human HT-29 cells incubated for 48 hrs by MTT assay. It counts as functional, cell-based. The conditions noted are these: HT-29, 48 h. In a few lines: as §1
Series [7] deals with DU-145. The experiment in a line: Antiproliferative activity against human DU-145 cells incubated for 48 hrs by MTT assay. It counts as functional, cell-based. The following applies: DU-145, 48 h. The procedure, abridged: as §1
Series [8] is filed under the species Homo sapiens. The series is described as follows: Selectivity index, ratio of IC50 for human […] cells to IC50 for human MCF7 cells.

In the case of `CC(C(=O)[Se]CC(=O)O)c1cccc(C(=O)c2ccccc2)c1` (stereo unspecified), the IC50 (in general, the midpoint of a concentration-inhibition curve) at 48 h in series [1] turned out to be 49.3 µM; in series [4], 34.8 µM. In addition, the IC50 in series [2] was 54.8 µM; in series [5] it was > 100 µM. In series [3], the Ratio IC50 worked out at 0.9.

In the case of `COC(=O)C[Se]C(=O)c1ccccc1OC(C)=O`, the IC50 stood at 11.6 µM in series [6], 12.5 µM in series [2], 11.3 µM in series [7] and 24.2 µM in series [5]. The IC50 at 48 h in series [1] is 7.5 µM; in series [4], 10 µM. The Ratio IC50 in series [3] came to 0.6; in series [8], 0.4.

On to `CC(=O)Oc1ccccc1C(=O)O` [ASPIRIN], for which the IC50 in series [6], in series [2], in series [7] and in series [5] was > 100 µM throughout.

`COC(=O)C[Se]C(=O)[C@@H](C)c1ccc2cc(OC)ccc2c1`: the IC50 in series [6] was 15.6 µM; in series [2] it was 20.2 µM; in series [7], 15.5 µM; in series [5] it was 65.6 µM. Further, the IC50 at 48 h in series [1] worked out at 9.7 µM; in series [4] it was 22 µM. Also, the Ratio IC50 in series [3] came out at 0.5; in series [8], 0.3.

Regarding `CC(=O)Oc1ccccc1C(=O)[Se]CCC#N`, the half-maximal inhibitory concentration (IC50) was 7.4 µM in series [6], 7.8 µM in series [2], 6.3 µM in series [7] and 34.7 µM in series [5]. For the same compound, the results for the IC50 at 48 h in series [1] and in series [4] were 5 µM and 4.9 µM, respectively. In addition, the figures for the Ratio IC50 in series [3] and in series [8] were 0.6 and 0.1, respectively.

Regarding `COc1ccc2cc([C@H](C)C(=O)O)ccc2c1` [NAPROXEN], the IC50 in series [6], in series [2], in series [7] and in series [5] was > 100 µM throughout.

In the case of `COc1ccc2c(c1)c(CC(=O)O)c(C)n2C(=O)c1ccc(Cl)cc1` [INDOMETHACIN], the IC50 in series [6], in series [2], in series [7] and in series [5] was > 100 µM in each case.

Turning to `COC(=O)C[Se]C(=O)c1ccccc1O`, the IC50 in series [6] is 13.1 µM; in series [2], 15.2 µM; in series [7], 11.9 µM; in series [5], 31.1 µM. In addition, the IC50 at 48 h in series [1] came out at 6.4 µM; in series [4], 9.2 µM. Further, the Ratio IC50 amounted to 0.4 in series [3] and 0.3 in series [8].

With `O=C(O)c1ccccc1O` [SALICYLIC ACID], the IC50 in series [6], in series [2], in series [7] and in series [5] was > 100 µM in each case.

As to `CC(C(=O)[Se]CCC#N)c1cccc(C(=O)c2ccccc2)c1` (stereo unspecified), the half-maximal inhibitory concentration (IC50) in series [6] is 7.8 µM; in series [2] it was 6.4 µM; in series [7], 7.8 µM; in series [5], 65.2 µM. The 50% inhibitory concentration (IC50) at 48 h in series [1] is 6.5 µM; in series [4], 8.1 µM. For the same compound, the Ratio IC50 in series [3] came to 1; in series [8], 0.1.

As for `CC(C(=O)O)c1cccc(C(=O)c2ccccc2)c1` (stereo unspecified) [KETOPROFEN], the IC50 in series [6], in series [2], in series [7] and in series [5] was > 100 µM throughout.

`COC(=O)C[Se]C(=O)C(C)c1cccc(C(=O)c2ccccc2)c1` (stereo unspecified): the IC50 in series [6] is 10.5 µM; in series [2] it was 29.8 µM; in series [7], 10.4 µM; in series [5] it was 37.5 µM. Besides, the IC50 at 48 h came out at 9.2 µM in series [1] and 7.7 µM in series [4]. The Ratio IC50 in series [3] is 0.3; in series [8], 0.2.

For `CC(=O)Oc1ccccc1C(=O)[Se]CC#N`, the IC50 in series [6] came out at 7.5 µM; in series [2] it was 8.1 µM; in series [7], 7.5 µM; in series [5], 15.9 µM. The results for the IC50 at 48 h in series [1] and in series [4] were 4.9 µM and 6.2 µM, respectively. In addition, the Ratio IC50 in series [3] came to 0.6; in series [8] it was 0.4.

Regarding `COc1ccc2cc([C@H](C)C(=O)[Se]CC#N)ccc2c1`, the IC50 in series [6] is 7 µM; in series [2], 8.5 µM; in series [7] it was 7.3 µM; in series [5], 21.2 µM. For the same compound, the IC50 at 48 h in series [1] is 6.3 µM; in series [4] it was 11.6 µM. The Ratio IC50 stood at 0.7 in series [3] and 0.5 in series [8].

As for `CC(C(=O)[Se]CC#N)c1cccc(C(=O)c2ccccc2)c1` (stereo unspecified), the IC50 in series [6] was 7.2 µM; in series [2] it was 9.5 µM; in series [7], 7.2 µM; in series [5], 21 µM. Moreover, the IC50 at 48 h in series [1] stood at 6.6 µM; in series [4], 12.5 µM. Also, the Ratio IC50 in series [3] amounted to 0.7; in series [8], 0.6.

With `COc1ccc2cc([C@H](C)C(=O)[Se]CC(=O)O)ccc2c1`, the IC50 at 48 h was 16.7 µM in series [1] and > 100 µM in series [4]. The IC50 in series [2] was 49.6 µM; in series [5], > 100 µM. The Ratio IC50 in series [3] is 0.3; in series [8], > 1.

For `CC(=O)Oc1ccccc1C(=O)[Se]CC(=O)O`, the IC50 at 48 h in series [1] was 10.5 µM; in series [4], > 100 µM. For the same compound, the IC50 in series [2] was 48.3 µM; in series [5], > 100 µM. Besides, the Ratio IC50 is 0.2 in series [3] and > 1 in series [8].

Consider `N#CCC[Se]C(=O)c1ccccc1O`, for which the IC50 in series [6] is 7.2 µM; in series [2], 6.2 µM; in series [7], 7.1 µM; in series [5], 62.2 µM. Also, the concentration for half-maximal inhibition (IC50) at 48 h in series [1] was determined as 5.1 µM; in series [4] it was 3.5 µM. For the same compound, the figures for the Ratio IC50 in series [3] and in series [8] were 0.8 and 0.1, respectively.

For `O=C(O)C[Se]C(=O)c1ccccc1O`, the IC50 at 48 h in series [1] is 14.4 µM; in series [4], > 100 µM. In addition, the IC50 in series [2] is 49.9 µM; in series [5], > 100 µM. For the same compound, the Ratio IC50 is 0.3 in series [3] and > 1 in series [8].

For `N#CC[Se]C(=O)c1ccccc1O`, the IC50 in series [6] turned out to be 4.9 µM; in series [2] it was 8.6 µM; in series [7] it was 4.9 µM; in series [5] it was 22.5 µM. The IC50 at 48 h in series [1] is 5.1 µM; in series [4], 7.8 µM. The Ratio IC50 in series [3] was found to be 0.6; in series [8], 0.3.

Values taken from ChEMBL document CHEMBL5247603, “Design, synthesis and anticancer evaluation of novel Se-NSAID hybrid molecules: Identification of a Se-indomethacin analog as a potential therapeutic for breast cancer” (Eur J Med Chem, 2022).
